Measured values gathered from unrelated publications.
Lines come from different studies, so protocols differ.

Compound | assay | system | conditions | concentration
CC(C)(Nc1nc(-c2ccccn2)nc2ccccc12)c1ccccn1 |  | female BALB/c mouse, plasma | intravenous, 1 mg/kg, 1 h | 487 ng/mL
CC(C)(C)c1cc(NC(=O)Nc2ccc(Oc3ccnc4[nH]c(=O)cnc34)cc2F)n(-c2ccccc2)n1 |  | BALB/c mouse, plasma | oral, 10 mg/kg/day, 24 h | ~1000 nM
CC(C)CN(C[C@@H](O)[C@H](Cc1ccccc1)NC(=O)O[C@H]1CO[C@H]2OCC[C@H]21)S(=O)(=O)c1ccc(N)cc1 |  | BALB/c mouse, plasma | intravenous, 2.5 mg/kg, 12 h | 0.33 ng/mL
O=S(=O)(c1ccc(-c2ccc3nccc(Nc4ccncn4)c3c2)cc1)N1CCOCC1 |  | female BALB/c mouse, plasma | intraperitoneal, 10 mg/kg, 8 h | 2.16 ng/mL
O=S(=O)(c1cccc(C(F)(F)F)n1)N1CCc2ccc(OCc3c(F)cccc3Cl)cc21 |  | mouse, plasma | intraperitoneal, 10 mg/kg, 2 h | 290 nM
COc1cc(F)c([C@@H]2CNC(=O)[C@H]2NC(=O)Nc2ccccc2)c(F)c1 |  | C57BL/6 mouse, plasma | oral, 3 mg/kg, 1 h | 107 nM
O=C(O)C1CCN(c2ncc(-c3ccc4c(c3)OCCCO4)s2)CC1 |  | male Swiss mouse, plasma | oral, 30 mg/kg, 8 h, single dose | 4540 ng/mL
COc1ccc2[nH]c3c(C)c4ccnc(C(=O)N[C@H](C)CN(C)C)c4cc3c2c1 |  | male C57BL/6 mouse, brain | intraperitoneal, 10 mg/kg, 2 h, single dose | 260 nM
CC(C)Cc1nn(C)c(=O)c2c(SCCCO)n(Cc3cccc4ccccc34)cc12 |  | mouse, plasma | intraperitoneal, 20 mg/kg, 7 days, single dose | 0 nM
O=S(=O)(c1cccc(C(F)(F)F)c1)N1CCc2ccc(OCc3c(F)cncc3Cl)cc21 |  | mouse, plasma | intraperitoneal, 10 mg/kg, 2 h | 410 nM
O=c1cc(-c2ccccc2)oc2c(O)c(O)ccc12 |  | male CD-1 mouse, brain | oral, 50 mg/kg, 30 min | 18 ng/g
CN(C)c1ncnc2[nH]cc(-c3cccc(Cl)c3)c12 | mass spectrometry | female C57BL/6 mouse, plasma | intraperitoneal, 20 mg/kg, 30 min, single dose | 8700 nM
c1ccc(-c2nc(N3CCC(c4ccccn4)C3)c3ccccc3n2)nc1 (stereo not drawn) |  | female BALB/c mouse, plasma | oral, 50 mg/kg, 2 h | 2730 ng/mL
CC(C)Oc1cccc(-c2cnc(N3CCC(C(N)=O)CC3)s2)c1 |  | male Swiss mouse, plasma | oral, 30 mg/kg, 24 h, single dose | 20.6 ng/mL
Cc1ccc(-c2cccc3cnc(Nc4ccc(C(=O)N5CCOCC5)cc4)nc23)cn1 |  | mouse, plasma | intraperitoneal, 10 mg/kg, 2 h | 0 nM
O=c1nc(N2CCN(CC3CCCCC3)CC2)sc2c([N+](=O)[O-])cc(C(F)(F)F)cc12 |  | CD-1 mouse, lung | oral, 100 mg/kg, 4 h | 620 ng/mL
O=S(=O)(c1cccc(C(F)(F)F)c1)N1c2cc(OCc3c(Cl)cncc3Cl)ccc2CC1C(F)(F)F (stereo not drawn) |  | mouse, plasma | intraperitoneal, 10 mg/kg, 2 h | 600 nM
Cc1ccc([N+](=O)[O-])cc1S(=O)(=O)n1c(C)nc2ccccc21 |  | mouse, liver | intraperitoneal, 30 mg/kg, 24 h | 3100 nM
[2H]c1c([2H])c([2H])c(-c2ccc([C@H](Cn3ccnc3)NC(=O)c3ccc(-c4nnc(-c5ccccc5)o4)cc3)c(Cl)c2)c([2H])c1[2H] |  | BALB/c mouse, liver | oral, 25 mg/kg, 4 h, single dose | 17000 nM
O=S(=O)(c1cccc(C(F)(F)F)c1)N1CCc2ccc(OCc3c(Cl)cncc3Cl)cc21 |  | mouse, plasma | intraperitoneal, 10 mg/kg, 4 h | 620 nM
Cc1c2ccnc(C(=O)N[C@H](C)CN(C)C)c2cc2c3cc(O)ccc3n(C)c12 |  | male C57BL/6 mouse, plasma | intraperitoneal, 10 mg/kg, 2 h, single dose | 80 nM
